Reference: ChEMBL document CHEMBL2434899, “Peripherally selective diphenyl purine antagonist of the CB1 receptor” (J Med Chem, 2013)
Activity calls are given as the source filed them.

Columns and labels:
[1] = target: Cannabinoid receptor 2 (Homo sapiens, UniProt P34972); assay: Displacement of [3H]CP55940 from CB2 receptor (unknown origin) expressed in CHO-K1 cells; format: cell-based
[2] = target: T1, Cannabinoid receptor 1 (Homo sapiens, UniProt P21554); assay: Antagonist activity at human CB1 receptor expressed in CHO-K1 cells by intracellular Ca2+ mobilization assay in presence of CP55940; format: functional, cell-based
Outline: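 CHO-K1 cells co-expressing human CB1 and Gαq16; intracellular calcium flux read with fluorescent dye on a 96-well plate reader. Rightward shift of the CP55940 concentration-response curve gives Ke = [ligand]/(DR−1), DR being the CP55940 EC50 ratio with versus without test agent. Averages of 3–6 measurements.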

[3] = target: T1, Cannabinoid receptor 1; assay: Displacement of [3H]CP55940 from human CB1 receptor expressed in CHO-K1 cells; format: cell-based
[4] = species on record: Homo sapiens; assay: Selectivity ratio of Ki for CB2 receptor (unknown origin) to Ki for human CB1 receptor
[5] = Drug uptake in brain of Sprague-Dawley rat at 10 mg/kg, po after 8 hrs by LC-MS analysis; format: ADME, organism-based; design: dose 10 mg/kg, route oral; conditions: read-out: Drug uptake
Outline: (§1)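 Male Sprague Dawley rats, 9 weeks old, given 10 mg/kg orally by gavage in corn oil; 3 rats per time point. Un-perfused brain and plasma taken at 1, 2, 4, 8 and 24 h. Plasma, or brain homogenized in ethanol:water, was precipitated with acetonitrile, centrifuged 9000 g for 5 min and analysed by LC-MS/MS (MRM, C18 column).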

[6] = system: Nucleic Acid; assay: Ratio of drug uptake from brain to plasma in Sprague-Dawley rat at 10 mg/kg, po after 1 hr by LC-MS analysis; format: ADME, organism-based; design: dose 10 mg/kg, route oral; outline: as §1
[7] = system: Mus musculus; assay: Antagonist activity at CB1 receptor in ICR mouse assessed as suppression of spontaneous activity at 10 mg/kg, po after 30 mins; format: functional, organism-based; design: dose 10 mg/kg
Outline: (§2)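 ICR mice were gavaged with vehicle or 10 mg/kg, then injected i.v. in the tail vein 30 min later with vehicle or 30 mg/kg Δ9-THC. After 5 min each mouse was placed in an activity chamber for 10 min; horizontal movement was counted as total infrared photobeam interruptions. 5–6 mice per group; factorial ANOVA with Tukey post hoc.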

[8] = system: Mus musculus; assay: Antagonist activity at CB1 receptor in ICR mouse assessed as rectal temperature at 10 mg/kg, po after 30 mins relative to control; format: functional, organism-based; design: dose 10 mg/kg
Outline: (§3)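 Adult ICR mice given vehicle or 10 mg/kg oral gavage, then vehicle or 30 mg/kg Δ9-THC i.v. by tail vein 30 min later. Rectal temperature was taken before injection and at 30 min after it, reported as change (°C). At 40 min, time motionless on an elevated ring over 5 min was recorded as % immobility. 5–6 mice per group; factorial ANOVA with Tukey post hoc.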

[9] = Plasma concentration in Sprague-Dawley rat at 10 mg/kg, po after 4 hrs by LC-MS analysis; format: ADME, organism-based; design: dose 10 mg/kg, route oral; outline: as §1
[10] = system: Mus musculus; assay: Reversal of delta9-THC-mediated suppression of antinociceptive activity in ICR mouse assessed as latency period at 10 mg/kg, po administered 30 mins prior to delta9-THC challenge measured after 20 mins by warm water tail withdrawal assay; format: functional, organism-based; design: dose 10 mg/kg
Outline: (§4)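 ICR mice had baseline tail-withdrawal latency measured in a 55 °C water bath, then received oral vehicle or 10 mg/kg by gavage, followed 30 min later by i.v. vehicle or 30 mg/kg Δ9-THC. Latency was retested 20 min post-injection with a 10 s cutoff, expressed as %MPE = [(test−control)/(10−control)]×100. 5–6 mice per group; factorial ANOVA with Tukey post hoc.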

[11] = Plasma concentration in Sprague-Dawley rat at 10 mg/kg, po after 2 hrs by LC-MS analysis; format: ADME, organism-based; design: dose 10 mg/kg, route oral; outline: as §1
[12] = system: Nucleic Acid; assay: Ratio of drug uptake from brain to plasma in Sprague-Dawley rat at 10 mg/kg, po after 8 hrs by LC-MS analysis; format: ADME, organism-based; design: dose 10 mg/kg, route oral; outline: as §1
[13] = Drug uptake in brain of Sprague-Dawley rat at 10 mg/kg, po after 4 hrs by LC-MS analysis; format: ADME, organism-based; design: dose 10 mg/kg, route oral; conditions: read-out: Drug uptake; outline: as §1
[14] = system: Mus musculus; assay: Reversal of delta9-THC-mediated suppression of catelepsy in ICR mouse at 10 mg/kg, po administered 30 mins prior to delta9-THC challenge measured after 40 mins; format: functional, organism-based; design: dose 10 mg/kg; outline: as §3
[15] = Plasma concentration in Sprague-Dawley rat at 10 mg/kg, po after 8 hrs by LC-MS analysis; format: ADME, organism-based; design: dose 10 mg/kg, route oral; outline: as §1
[16] = system: Nucleic Acid; assay: Ratio of drug uptake from brain to plasma in Sprague-Dawley rat at 10 mg/kg, po after 24 hrs by LC-MS analysis; format: ADME, organism-based; design: dose 10 mg/kg, route oral; outline: as §1
[17] = Drug uptake in brain of Sprague-Dawley rat at 10 mg/kg, po after 2 hrs by LC-MS analysis; format: ADME, organism-based; design: dose 10 mg/kg, route oral; conditions: read-out: Drug uptake; outline: as §1
[18] = Drug uptake in brain of Sprague-Dawley rat at 10 mg/kg, po after 1 hr by LC-MS analysis; format: ADME, organism-based; design: dose 10 mg/kg, route oral; conditions: read-out: Drug uptake; outline: as §1
[19] = system: Mus musculus; assay: Antagonist activity at CB1 receptor in ICR mouse assessed as catelepsy at 10 mg/kg, po after 30 mins; format: functional, organism-based; design: dose 10 mg/kg; outline: as §3
[20] = Plasma concentration in Sprague-Dawley rat at 10 mg/kg, po after 1 hr by LC-MS analysis; format: ADME, organism-based; design: dose 10 mg/kg, route oral; outline: as §1
[21] = Drug uptake in brain of Sprague-Dawley rat at 10 mg/kg, po after 24 hrs by LC-MS analysis; format: ADME, organism-based; design: dose 10 mg/kg, route oral; conditions: read-out: Drug uptake; outline: as §1
[22] = system: Mus musculus; assay: Reversal of delta9-THC-mediated suppression of hypothermia in ICR mouse assessed as rectal temperature at 10 mg/kg, po administered 30 mins prior to delta9-THC challenge measured after 30 mins relative to control; format: functional, organism-based; design: dose 10 mg/kg; outline: as §3
[23] = system: Nucleic Acid; assay: Ratio of drug uptake from brain to plasma in Sprague-Dawley rat at 10 mg/kg, po after 2 hrs by LC-MS analysis; format: ADME, organism-based; design: dose 10 mg/kg, route oral; outline: as §1
[24] = system: Mus musculus; assay: Reversal of delta9-THC-mediated suppression of spontaneous activity in ICR mouse at 10 mg/kg, po administered 30 mins prior to delta9-THC challenge measured after 5 mins; format: functional, organism-based; design: dose 10 mg/kg; outline: as §2
[25] = system: Nucleic Acid; assay: Ratio of drug uptake from brain to plasma in Sprague-Dawley rat at 10 mg/kg, po after 4 hrs by LC-MS analysis; format: ADME, organism-based; design: dose 10 mg/kg, route oral; outline: as §1
[26] = Plasma concentration in Sprague-Dawley rat at 10 mg/kg, po after 24 hrs by LC-MS analysis; format: ADME, organism-based; design: dose 10 mg/kg, route oral; outline: as §1
[27] = system: Mus musculus; assay: Antagonist activity at CB1 receptor in ICR mouse assessed as latency period at 10 mg/kg, po after 30 mins by warm water tail withdrawal assay; format: functional, organism-based; design: dose 10 mg/kg; outline: as §4

T1 sequence (P21554 whole entry): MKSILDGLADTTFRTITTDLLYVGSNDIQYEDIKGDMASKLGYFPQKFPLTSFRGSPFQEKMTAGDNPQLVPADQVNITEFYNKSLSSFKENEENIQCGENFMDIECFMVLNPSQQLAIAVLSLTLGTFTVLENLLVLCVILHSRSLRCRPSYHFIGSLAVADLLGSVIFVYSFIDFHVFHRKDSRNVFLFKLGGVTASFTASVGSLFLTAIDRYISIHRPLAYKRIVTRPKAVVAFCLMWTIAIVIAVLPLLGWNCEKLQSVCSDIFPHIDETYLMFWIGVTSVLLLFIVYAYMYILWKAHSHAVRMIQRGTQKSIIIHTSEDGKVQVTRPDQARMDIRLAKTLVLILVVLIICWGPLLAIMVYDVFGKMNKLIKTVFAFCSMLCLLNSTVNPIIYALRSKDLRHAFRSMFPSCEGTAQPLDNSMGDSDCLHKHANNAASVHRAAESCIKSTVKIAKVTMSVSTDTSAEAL
Cannabinoid receptor 2, sequence (P34972 whole entry): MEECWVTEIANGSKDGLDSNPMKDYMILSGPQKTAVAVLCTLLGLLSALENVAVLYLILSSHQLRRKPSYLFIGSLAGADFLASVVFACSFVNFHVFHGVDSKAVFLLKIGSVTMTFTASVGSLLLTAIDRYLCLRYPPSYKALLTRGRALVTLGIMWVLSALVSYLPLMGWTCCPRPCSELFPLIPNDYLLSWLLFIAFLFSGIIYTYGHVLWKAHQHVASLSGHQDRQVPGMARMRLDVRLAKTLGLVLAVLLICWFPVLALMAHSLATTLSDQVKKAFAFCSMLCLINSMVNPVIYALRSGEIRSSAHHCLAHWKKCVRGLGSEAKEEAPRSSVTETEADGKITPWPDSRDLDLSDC

Which Ki [1] does the source give for `O=C(CC1CCCCC1)NC1CCN(c2ncnc3c2nc(-c2ccccc2Cl)n3-c2ccc(Cl)cc2)CC1` here?
Its Ki is 2360 nM.

And the Ke [2]?
Its Ke is 2.1 nM.

What about the Ki [3] of the same compound?
Its Ki is 1.93 nM.

For `O=C(CC1CCCC1)NC1CCN(c2ncnc3c2nc(-c2ccccc2Cl)n3-c2ccc(Cl)cc2)CC1`, which Ki [1] is on record?
Its Ki is 569 nM.

What about the Ke [2] of the same compound?
The Ke was 2.9 nM.

And the Ki [3]?
Its Ki is 2.02 nM.

And the Ratio Ki [4]?
Its Ratio Ki is 282.

Which results are given for `O=S(=O)(NC1CCN(c2ncnc3c2nc(-c2ccccc2Cl)n3-c2ccc(Cl)cc2)CC1)C(F)(F)F`?
Ki [1]: 4500 nM; Ke [2]: 1.05 nM; Ki [3]: 6.1 nM; Ratio Ki [4]: 738

For `CC(C)CC(=O)NC1CCN(c2ncnc3c2nc(-c2ccccc2Cl)n3-c2ccc(Cl)cc2)CC1`, which Ki [1] is on record?
Its Ki is 89.5 nM.

What about the Ke [2] of the same compound?
The Ke was 5.4 nM.

What about the Ki [3] of the same compound?
The Ki was 4.01 nM.

And the Ratio Ki [4]?
Its Ratio Ki is 22.

Which Ki [1] does the source give for `CC(C)CCC(=O)NC1CCN(c2ncnc3c2nc(-c2ccccc2Cl)n3-c2ccc(Cl)cc2)CC1` here?
The Ki was 215 nM.

What about the Ke [2] of the same compound?
The Ke was 7.4 nM.

And the Ki [3]?
Its Ki is 2.67 nM.

What about the Ratio Ki [4] of the same compound?
The Ratio Ki was 81.

Which results are given for `O=C(NC1CCN(c2ncnc3c2nc(-c2ccccc2Cl)n3-c2ccc(Cl)cc2)CC1)C1CCCCC1`?
Ki [1]: 835 nM; Ke [2]: 3.3 nM; Ki [3]: 3.35 nM; Ratio Ki [4]: 249

With `O=C(CCN1CCCCC1)NC1CCN(c2ncnc3c2nc(-c2ccccc2Cl)n3-c2ccc(Cl)cc2)CC1` as the compound, how does the Ke [2] read?
The Ke was 789 nM.

With `CCCCC(=O)NC1CCN(c2ncnc3c2nc(-c2ccccc2Cl)n3-c2ccc(Cl)cc2)CC1` as the compound, how does the concentration at 8 h [5] read?
Its concentration at 8 h is 62.5 ng/mL.

What about the BPR [6] of the same compound?
Its BPR is 0.03.

What about the Activity [7] of the same compound?
The Activity was “inactive”.

And the Activity [8]?
The Activity was “inactive”.

And the concentration at 4 h [9]?
Its concentration at 4 h is 1560 ng/mL.

What about the Activity [10] of the same compound?
Its Activity is “inactive”.

And the concentration at 2 h [11]?
The concentration at 2 h was 1750 ng/mL.

What about the BPR [12] of the same compound?
The BPR was 0.03.

What about the concentration at 4 h [13] of the same compound?
Its concentration at 4 h is 103 ng/mL.

What about the Activity [14] of the same compound?
Its Activity is “inactive”.

What about the Ki [1] of the same compound?
The Ki was 1050 nM.

What about the Ke [2] of the same compound?
Its Ke is 4.9 nM.

And the concentration at 8 h [15]?
Its concentration at 8 h is 1960 ng/mL.

And the BPR [16]?
The BPR was 0.01.

And the concentration at 2 h [17]?
The concentration at 2 h was 71.5 ng/mL.

What about the concentration at 1 h [18] of the same compound?
The concentration at 1 h was 24.3 ng/mL.

And the Activity [19]?
Its Activity is “inactive”.

And the concentration at 1 h [20]?
Its concentration at 1 h is 730 ng/mL.

And the concentration at 24 h [21]?
Its concentration at 24 h is 5.35 ng/mL.

And the Ki [3]?
Its Ki is 19.5 nM.

What about the Ratio Ki [4] of the same compound?
The Ratio Ki was 54.

And the Activity [22]?
The Activity was “inactive”.

And the BPR [23]?
The BPR was 0.04.

What about the Activity [24] of the same compound?
The Activity was “inactive”.

And the BPR [25]?
Its BPR is 0.07.

What about the concentration at 24 h [26] of the same compound?
The concentration at 24 h was 438 ng/mL.

What about the Activity [27] of the same compound?
Its Activity is “inactive”.

With `NS(=O)(=O)NC1CCN(c2ncnc3c2nc(-c2ccccc2Cl)n3-c2ccc(Cl)cc2)CC1` as the compound, how does the Ke [2] read?
Its Ke is 2770 nM.

With `O=C(NC1CCN(c2ncnc3c2nc(-c2ccccc2Cl)n3-c2ccc(Cl)cc2)CC1)Oc1ccccc1` as the compound, how does the Ki [1] read?
The Ki was 10600 nM.

What about the Ki [3] of the same compound?
The Ki was 2.55 nM.

Which Ki [1] does the source give for `O=C(NC1CCN(c2ncnc3c2nc(-c2ccccc2Cl)n3-c2ccc(Cl)cc2)CC1)C1CCCC1` here?
The Ki was 60.2 nM.

And the Ke [2]?
The Ke was 0.89 nM.

What about the Ki [3] of the same compound?
The Ki was 1.54 nM.

What about the Ratio Ki [4] of the same compound?
Its Ratio Ki is 39.

Which Ke [2] does the source give for `CN(C)CC(=O)NC1CCN(c2ncnc3c2nc(-c2ccccc2Cl)n3-c2ccc(Cl)cc2)CC1` here?
The Ke was 140 nM.

With `CCOC(=O)NC1CCN(c2ncnc3c2nc(-c2ccccc2Cl)n3-c2ccc(Cl)cc2)CC1` as the compound, how does the Ki [1] read?
The Ki was 426 nM.

What about the Ke [2] of the same compound?
The Ke was 2.3 nM.

And the Ki [3]?
Its Ki is 3.57 nM.

And the Ratio Ki [4]?
Its Ratio Ki is 119.

For `COC(=O)NC1CCN(c2ncnc3c2nc(-c2ccccc2Cl)n3-c2ccc(Cl)cc2)CC1`, which Ke [2] is on record?
The Ke was 17 nM.
